In article PMC5831081 (Biochemistry, 2017):
Where a chain is given by its changes, count along the chain named. “And” between values parts separate entries of the source, which are not always exact repeats. Equal entries are not always repeated.

How the values were obtained:
CYP2B4 [1] = molecular target: T1, CYP2B4 (Oryctolagus cuniculus, UniProt P00178, H226Y); assay: NADPH oxidation assay; format: biochemical, rabbit; details: CYP:POR:cyt b5 1:4:2, 20 μM inhibitor, 37 °C
T1 sequence (P00178 with tags, fused parts or gaps H226Y): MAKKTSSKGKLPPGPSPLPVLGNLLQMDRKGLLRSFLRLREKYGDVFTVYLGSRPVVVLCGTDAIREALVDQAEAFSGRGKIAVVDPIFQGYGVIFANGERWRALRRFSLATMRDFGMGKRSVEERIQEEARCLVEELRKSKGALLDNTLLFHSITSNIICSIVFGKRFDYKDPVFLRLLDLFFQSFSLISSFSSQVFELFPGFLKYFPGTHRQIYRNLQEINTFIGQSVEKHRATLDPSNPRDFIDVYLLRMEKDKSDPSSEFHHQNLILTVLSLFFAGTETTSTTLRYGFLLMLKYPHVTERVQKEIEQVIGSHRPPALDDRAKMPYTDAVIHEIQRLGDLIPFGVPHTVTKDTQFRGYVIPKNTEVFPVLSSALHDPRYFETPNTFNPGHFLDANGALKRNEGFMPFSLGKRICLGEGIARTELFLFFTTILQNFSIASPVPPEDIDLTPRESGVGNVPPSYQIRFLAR
Outline: (§1)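 Purified CYP2B was reconstituted with POR and cyt b5 at CYP:POR:cyt b5 1:4:2, or 0:4:2 for the partner-only control. Mixtures contained ligand (20 µM unless stated) and 1% acetone in 300 µL. After 5 min preincubation at 37 °C, 0.2 mM NADPH was added. NADPH consumption was recorded kinetically as the A340 decrease (ε 6.22 mM-1 cm-1). Rates are nmol/min/nmol P450, mean ± SD of three independent experiments.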

human CYP2B6 = assay: Spectral binding titration; details: CYP2B6 spectral titration, with vs without POR
CYP2B6 [2] = molecular target: T2, CYP2B6 (Homo sapiens, UniProt P20813, K262R/Y226H); assay: Spectral binding titration; details: for Kd: KS
T2 sequence (P20813 with tags, fused parts or gaps Y226H/K262R): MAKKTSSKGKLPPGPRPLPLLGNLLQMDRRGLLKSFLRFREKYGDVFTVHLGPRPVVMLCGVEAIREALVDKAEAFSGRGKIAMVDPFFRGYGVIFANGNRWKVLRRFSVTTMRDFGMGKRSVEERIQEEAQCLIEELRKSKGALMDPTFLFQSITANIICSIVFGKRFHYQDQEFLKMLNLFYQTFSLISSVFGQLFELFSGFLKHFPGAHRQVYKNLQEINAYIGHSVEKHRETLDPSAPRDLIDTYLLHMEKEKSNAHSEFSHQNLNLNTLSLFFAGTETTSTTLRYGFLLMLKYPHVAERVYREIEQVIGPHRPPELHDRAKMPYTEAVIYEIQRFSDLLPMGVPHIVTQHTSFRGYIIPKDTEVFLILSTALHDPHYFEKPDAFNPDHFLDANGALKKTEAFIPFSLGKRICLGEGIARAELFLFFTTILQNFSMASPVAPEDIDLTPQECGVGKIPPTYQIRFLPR

CYP2B4 [3] = molecular target: T1, CYP2B4; assay: NADPH-dependent 7-EFC O-deethylation enzyme inhibition assay; format: biochemical, rabbit; details: for mechanism of inhibition: CYP2B4, non-linear regression analysis
CYP2B6 L363V [4] = molecular target: T3, CYP2B6 L363V (Homo sapiens, UniProt P20813, K262R/L363V/Y226H); assay: as above; format: biochemical
T3 sequence (P20813 with tags, fused parts or gaps Y226H/K262R/L363V limits assumed): T2 sequence (P20813 with tags, fused parts or gaps Y226H/K262R) with L344V

CYP2B6 [5] = molecular target: T2, CYP2B6; assay: as above; format: biochemical; details: for mechanism of inhibition: CYP2B6, non-linear regression analysis; for IC50: NADPH-based IC50, CYP2B6
rabbit CYP2B4 = molecular target: T4, rabbit CYP2B4 (Oryctolagus cuniculus, UniProt P00178, A26S/E2A/G22K/H226Y/H23K/H27K/K25S/P24T/R29K); assay: Spectral binding titration; details: spectral binding titrations
T4 sequence (P00178 with tags, fused parts or gaps H226Y limits assumed): T1 sequence (P00178 with tags, fused parts or gaps H226Y)

CYP2B4 I363V [6] = molecular target: T5, CYP2B4 I363V (Oryctolagus cuniculus, UniProt P00178, H226Y/I363V); details: CYP2B4 I363V valine mutant
T5 sequence (P00178 with tags, fused parts or gaps H226Y/I363V limits assumed): T1 sequence (P00178 with tags, fused parts or gaps H226Y) with I344V

CYP2B6 L363V [7] = molecular target: T3, CYP2B6 L363V; details: CYP2B6 L363V valine mutant
rat CYP2B1 = molecular target: T6, rat CYP2B1 (Rattus norvegicus, UniProt P00176); assay: Spectral binding titration; details: spectral binding titrations
T6 sequence (P00176 1-491): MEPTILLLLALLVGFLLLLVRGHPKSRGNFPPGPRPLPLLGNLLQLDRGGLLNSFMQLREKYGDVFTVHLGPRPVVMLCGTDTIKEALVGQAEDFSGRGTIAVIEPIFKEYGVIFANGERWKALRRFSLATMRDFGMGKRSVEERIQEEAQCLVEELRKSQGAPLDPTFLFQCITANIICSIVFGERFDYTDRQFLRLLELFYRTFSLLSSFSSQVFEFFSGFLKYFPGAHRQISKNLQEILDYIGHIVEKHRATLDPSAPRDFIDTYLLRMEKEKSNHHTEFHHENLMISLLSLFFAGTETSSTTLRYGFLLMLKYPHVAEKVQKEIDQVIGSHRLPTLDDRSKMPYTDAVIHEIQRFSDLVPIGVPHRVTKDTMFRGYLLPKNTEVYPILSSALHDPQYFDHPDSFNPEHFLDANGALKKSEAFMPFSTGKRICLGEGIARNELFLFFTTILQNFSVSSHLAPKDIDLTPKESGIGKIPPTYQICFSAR

POR:cyt b5 = POR:cyt b5 (Rattus norvegicus, UniProt P00173+P00388); assay: NADPH oxidation assay, redox partners only; format: biochemical; details: control POR:cyt b5=4:2 without CYP; 20 μM 4-CPI; 37 °C
POR:cyt b5, sequence (P00388 whole entry): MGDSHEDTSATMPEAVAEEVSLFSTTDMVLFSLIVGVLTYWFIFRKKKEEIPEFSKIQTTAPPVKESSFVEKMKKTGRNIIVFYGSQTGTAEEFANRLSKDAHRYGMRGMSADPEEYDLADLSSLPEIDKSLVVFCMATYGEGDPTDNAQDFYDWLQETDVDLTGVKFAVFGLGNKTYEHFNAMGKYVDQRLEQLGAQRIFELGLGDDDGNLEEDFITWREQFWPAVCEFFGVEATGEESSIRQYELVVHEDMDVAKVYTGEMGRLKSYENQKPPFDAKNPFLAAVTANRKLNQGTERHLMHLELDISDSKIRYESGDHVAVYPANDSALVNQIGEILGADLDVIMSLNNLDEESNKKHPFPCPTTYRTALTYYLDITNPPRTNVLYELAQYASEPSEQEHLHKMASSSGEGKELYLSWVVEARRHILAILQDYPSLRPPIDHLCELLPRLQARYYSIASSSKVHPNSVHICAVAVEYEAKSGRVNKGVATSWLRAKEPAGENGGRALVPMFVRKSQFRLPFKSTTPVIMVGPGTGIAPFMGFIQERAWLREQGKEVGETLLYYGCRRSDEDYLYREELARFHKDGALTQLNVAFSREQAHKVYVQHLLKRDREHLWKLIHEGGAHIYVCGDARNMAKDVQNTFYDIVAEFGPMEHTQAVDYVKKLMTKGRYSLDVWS
POR:cyt b5, sequence (P00173 whole entry): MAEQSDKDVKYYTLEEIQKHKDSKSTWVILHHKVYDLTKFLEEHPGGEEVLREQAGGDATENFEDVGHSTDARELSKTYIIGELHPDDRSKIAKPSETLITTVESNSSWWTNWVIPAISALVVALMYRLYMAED
Outline: as §1

CYP2B4 I363V [8] = molecular target: T5, CYP2B4 I363V; assay: NADPH-dependent 7-EFC O-deethylation kinetics; format: biochemical, rabbit
Outline: (§2)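 Purified CYP2B was reconstituted with POR and cyt b5 (molar 1:4:2 or 1:4:0), 2.5–5 pmol CYP, in 100 µL HEPES pH 7.4 with 7-EFC at 37 °C. After 5 min preincubation, 1 mM NADPH was added. After 5 min, reactions were quenched with ice-cold acetonitrile and diluted into 0.1 M Tris pH 9.0. 7-HFC was measured by fluorescence (ex 410/em 510 nm) against a daily 0–50 µM 7-HFC standard curve.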

CYP2B1 = molecular target: T7, CYP2B1 (Rattus norvegicus, UniProt P00176); assay: NADPH-dependent 7-EFC O-deethylation kinetics; format: biochemical
T7 sequence (P00176 1-491): T6 sequence (P00176 1-491)
Outline: as §2

CYP2B6 [9] = molecular target: T2, CYP2B6; assay: Cumene hydroperoxide; format: biochemical; details: for IC50: CuOOH-based IC50, CYP2B6
Outline: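 Purified CYP2B6 was tested alone or with cyt b5 (CYP:cyt b5 1:2) in HEPES buffer at 37 °C, with 7-EFC near KM and varying test compound. Reactions started with 0.5 mM cumene hydroperoxide. For kinetics, 7-HFC formation was followed continuously in stirred 500 µL of 0–200 µM 7-EFC. Initial-slope rates were fitted to Michaelis–Menten. IC50 came from a four-parameter logistic fit. Mean ± SD, n=3.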

CYP2B6 [10] = molecular target: T2, CYP2B6; assay: Incubation of POA with CYP2B6, UPLC-MS search for oxidative metabolites; format: in vitro ADME; details: POA incubated with CYP2B6, with or without NADPH
[11] = CYP2B6, with POR (1 μM CYP, 4 μM POR), HEPES buffer
[12] = CYP2B6, without POR, HEPES buffer
[13] = CYP2B6, without POR, sucrose buffer
[14] = KI, CYP2B6, CYP:POR:cyt b5 1:4:2, 0-200 μM 7-EFC, 37 °C
[15] = Ki,app (Cheng-Prusoff from IC50), CYP2B6, absence of cyt b5
[16] = Ki,app (Cheng-Prusoff from IC50), CYP2B6, presence of cyt b5

Structure (SMILES)	NADPH oxidation rate (CYP2B4 [1])	fold increase of KS (decrease in affinity) on including POR (human CYP2B6)	Type-II (%) (CYP2B6 [2]; [11])	Type-II (%) (CYP2B6 [2]; [12])	Type-II (%) (CYP2B6 [2]; [13])	Kd (CYP2B6 [2]; [11])	Kd (CYP2B6 [2]; [12])	Kd (CYP2B6 [2]; [13])	Ki (CYP2B4 [3])	mechanism of inhibition (CYP2B4 [3])	Ki (CYP2B6 L363V [4])	mechanism of inhibition (CYP2B6 [5])	Ki (CYP2B6 [5]; [14])	Ki (CYP2B6 [5]; [15])	Ki (CYP2B6 [5]; [16])	IC50 (CYP2B6 [5]; CYP:POR (no cyt b5))	IC50 (CYP2B6 [5]; CYP:POR:cyt b5)	further results
Nc1ccc(Oc2cc(Cl)c(Cl)cc2Cl)cc1 [2′4′5′TCPOA, 4-(2′,4′,5′-trichlorophenoxy)aniline]	20±1 nmol/min/nmolP450	4-6 fold	17±3%	19±1%	9±1%	8100 ± 1700 nM	1400 ± 400 nM	700 ± 300 nM	370 ± 40 nM	competitive inhibitors	750 ± 100 nM	competitive inhibitors	640 ± 80 nM	1800 nM	220 nM	3700 ± 300 nM	430 ± 40 nM	fold increase of KS (decrease in affinity) on including POR (human CYP2B6; listed as 2′4′5′-TCPOA): 5.8 fold
Nc1ccc(Cc2ccc(Cl)cc2Cl)cc1 [2′4′DCBA, 4-[(2′,4′-dichlorophenyl)methyl]aniline]																		relative affinity among the ligands tested (rabbit CYP2B4): highest affinity; relative affinity among the ligands tested (CYP2B6 [2]; spectral binding titrations, CYP2B6): highest affinity; relative affinity among the congeners (CYP2B4 I363V [6]): highest affinity; relative affinity among the congeners (CYP2B6 L363V [7]): highest affinity; relative affinity among the ligands tested (rat CYP2B1): highest affinity
Clc1ccc(-c2c[nH]cn2)cc1 [4-CPI, 4-(4-chlorophenyl)imidazole, reference compound]	10±1 nmol/min/nmolP450																	NADPH oxidation rate (POR:cyt b5): 12±1 nmol/min/nmolP450
CCOc1ccc2c(C(F)(F)F)cc(=O)oc2c1 [7-EFC, 7-Ethoxy-4-(trifluoromethyl)coumarin, reference compound]																		Michaelis constant for 7-EFC (CYP2B4 I363V [8]): ~ 120 μM; Michaelis constant for 7-EFC (CYP2B1): ~ 120 μM; kcat of 7-EFC O-deethylation (CYP2B6 [9]; CYP2B6 with CuOOH): 0.007 s⁻¹; Km (CYP2B6 [9]; human, CYP2B6 enzyme with cumene hydroperoxide, pH 7.4): 56 µM
Nc1ccc(Oc2ccccc2)cc1 [POA, 4-(phenoxy)aniline]	33±2 nmol/min/nmolP450	4.2 fold and 4-6 fold	9.2±3.3%	16±1%	26±1%	2800 ± 1400 nM	670 ± 360 nM	1200 ± 200 nM	1300 ± 650 nM	competitive inhibitors	67000 ± 10000 nM	competitive inhibitors	13000 ± 1900 nM	7500 nM	13500 nM	15000 ± 1000 nM	27000 ± 5000 nM	mechanism of inhibition (CYP2B6 L363V [4]; CYP2B6 L363V, non-linear regression analysis): non-competitive inhibitor; IC50 (CYP2B6 [9]; CYP alone): 38000 ± 7000 nM; IC50 (CYP2B6 [9]; CYP:cyt b5): 44000 ± 14000 nM; CYP-mediated oxidative metabolites identified by UPLC-MS (CYP2B6 [10]): no potential CYP-mediated oxidative metabolites; fold increase of IC50 by cyt b5 (CYP2B6 [5]; CYP2B6, NADPH-driven, with vs without cyt b5): 1.8 fold
